Data published in article PMC2582604 (Nucleic Acids Research, 2008).

Legend:
[1] = test system: aberrant β-globin intron 705 site in HeLa pLuc705 cells; experiment: HeLa pLuc705 splicing redirection, RT-PCR analysis; assay type: cell-based; conditions: RT-PCR assay
In short: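 HeLa pLuc705 cells were treated with increasing conjugate concentrations as in the luciferase assay (4 h OptiMEM, then 20 h with added serum medium). Total RNA was extracted from the leftover lysate after luciferase and protein measurement. RT-PCR products were separated on 2% agarose and gels scanned to quantify aberrant versus correctly spliced RNA. EC50 of splicing redirection was taken from the dose series.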

HeLa pLuc705 cells [2] = experiment: Energy dependence of uptake; assay type: cell-based; conditions: 1 µM conjugate, 30 min pre-incubation, 1 h incubation, luciferase read-out
In short: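 Cells pre-incubated 30 min in OptiMEM at either 37°C or 4°C. Conjugate was then added at 1 μM final and incubation continued 1 h. Read-out was luciferase in lysates, normalised to BCA protein, as in the splicing redirection assay.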

Serum stability assay = assay type: in vitro ADME, mouse; conditions: 37°C
In short: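 Conjugate (20 μM) incubated at 37°C in PBS with 20% mouse serum (from clotted blood of female Balb/c mice, cleared by 3 × 30 min centrifugation at 4°C). Aliquots at 0, 15, 30, 60 and 120 min were quenched in 10% dichloroacetic acid in H2O/CH3CN (50/50) and held at –20°C. Supernatant after protein pelleting was analysed by MALDI-TOF MS; cleavage sites were assigned from fragment masses, semi-quantitatively.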

HeLa pLuc705 cells [3] = experiment: HeLa pLuc705 splicing redirection, luciferase upregulation; assay type: cell-based
In short: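 HeLa pLuc705 cells were seeded at 1.75 × 10^5/well and grown overnight. Test compound was added for 4 h in OptiMEM without transfection agent, then diluted with DMEM/10% FBS for a further 20 h. Cells were washed in ice-cold PBS and lysed. Luminescence was normalised to BCA protein (550 nm) and expressed as RLU/µg protein or fold over background. Triplicates averaged.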

[4] = test system: dystrophin pre-mRNA exon 23 in mdx myoblasts; experiment: Exon skipping after electroporation into mdx myoblasts; assay type: cell-based, mouse; conditions: 0.5 nmol electroporated into mdx myoblasts, 24 h, nested RT-PCR
In short: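 H2K mdx myoblasts (undifferentiated) were grown 2 days at 33°C, 10% CO2, in 20% FBS/DMEM with interferon γ, then trypsinised. 1.5 × 10^6 cells/100 µl Nucleofector Solution V were pulsed with 0.5 nmol PNA, conjugate or sense control PNA (program T-020). Cells rested 10 min at room temperature in OptiMEM, then cultured 24 h on gelatin at 33°C. Total RNA underwent one-step RT-PCR then nested PCR; 2% agarose gel.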

HeLa pLuc705 cells [5] = experiment: Endocytosis inhibitor study, luciferase read-out; assay type: cell-based; conditions: 1 μM conjugate
In short: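 HeLa pLuc705 cells pre-incubated 30 min in OptiMEM at 37°C with inhibitor: chlorpromazine 30 μM or K+ depletion (clathrin), nystatin 50 μM or filipin-III 5 μg ml–1 (caveolae), methyl-β-cyclodextrin 2.5 mM or EIPA 1 mM (macropinocytosis). Inhibitor levels and timings were set to spare protein synthesis. Conjugate then added to 1 μM final for 30 min. Luciferase read as in the splicing assay.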

Substance: (RXR)3-IKILFQN-R|RMKWKKC [Pip1–PNA705]
- EC50 improvement relative to R6Pen–PNA [1]: about 2 fold
- uptake mechanism from splicing redirection activity at 37°C and 4°C (HeLa pLuc705 cells [2]): energy-dependent uptake mechanism
- time to full cleavage in 20% mouse serum (Serum stability assay; 20 μM conjugate, PBS with 20% mouse serum, MALDI-TOF MS): ≤ 1 h
- major serum proteolytic cleavage site (Serum stability assay; 20% mouse serum, fragment masses by MALDI-TOF MS): between amino acids R17 and R18
- fold increase in luminescence compared to R6Pen–PNA705 (HeLa pLuc705 cells [3]; at similar concentrations, HeLa pLuc705 luciferase assay): two to three times

Substance: (R-Ahx-R)3IdKILFQNdRRMKWHKBC [Pip2a–PNA705]
- uptake mechanism from splicing redirection activity at 37°C and 4°C (HeLa pLuc705 cells [2]): energy-dependent uptake mechanism

Substance: sense control PNA: sense 20-mer PNA control sequence AGGTAAGCCGAGGTTTGGCC (all peptide nucleic acid (PNA))
- exon skipping after electroporation [4]: no exon skipping

Substance: (R-Ahx-R)3IHILFQNdRRMKWHKBC [Pip2b–PNA705]
- uptake mechanism from splicing redirection activity at 37°C and 4°C (HeLa pLuc705 cells [2]): energy-dependent uptake mechanism
- effect of EIPA on luciferase expression (HeLa pLuc705 cells [5]; EIPA 1 mM (macropinocytosis)): no effect
- inhibitory effect of fillipin-III on luciferase expression (HeLa pLuc705 cells [5]; fillipin-III 5 μg ml–1 (caveolae)): 36%
- effect of methyl-β-cyclodextrin on luciferase expression (HeLa pLuc705 cells [5]; methyl-β-cyclodextrin 2.5 mM (macropinocytosis)): increased luciferase expression
- inhibitory effect of nystatin on luciferase expression (HeLa pLuc705 cells [5]; nystatin 50 μM (caveolae)): 12%
- stability to serum proteolysis (Serum stability assay; 20 μM conjugate, PBS with 20% mouse serum, 1 h, MALDI-TOF MS): predominantly stable for 1 h
- activity compared to RXR4–PNA705 (HeLa pLuc705 cells [3]; HeLa pLuc705, absence of transfection or permeabilization agent): 3- to 4 fold
